Assay results from different studies.
Target: Dual specificity mitogen-activated protein kinase kinase 1 (MAP2K1, Homo sapiens, UniProt Q02750)

| SMILES | effect on | technique | tested at | remaining binding |
| --- | --- | --- | --- | --- |
| CNC(=O)c1cc(Oc2ccc(NC(=O)Nc3ccc(Cl)c(C(F)(F)F)c3)cc2)ccn1 | cell-free assay | competition with immobilised ligand | 10 µM | 99% |
| c1cncc(-c2cccc(Nc3nccc(NC4CCCCC4)n3)c2)c1 | binding | competition with immobilised ligand | 10 µM | 79% |
| COc1cnc(Nc2cccc(S(N)(=O)=O)c2)nc1N1CCN(c2ccccc2)C(=O)C1 | binding | competition with immobilised ligand | 1 µM | 91% |
| N[C@@H]1CCN(c2nccc(-c3cnn4ncccc34)n2)C1 | binding | – | 1 µM | 100% |
| CNC(=O)[C@@H]1CC[C@@H](n2c(-c3ccc4cnccc4c3)nc3ccc(C(=O)NCc4cccc(C(N)=O)c4)cc32)C1 | binding | competition with immobilised ligand | 1 µM | 100% |
| F[C@@H]1CCN(c2nccc(-c3cnn4ncccc34)n2)C1 | binding | – | 1 µM | 89% |
| CC1=C(C#N)C(c2ccc3c(c2)c(NC(=O)c2ccccc2C)nn3C)C(C#N)=C(C)N1 | cell-free assay | competition with immobilised ligand | 1 µM | 87% |
| CN(C)c1nccc(-c2cnc3ncccn23)n1 | binding | competition with immobilised ligand | 1 µM | 81% |
| CN1CC[C@H](c2c(O)cc(O)c3c(=O)cc(-c4ccccc4Cl)oc23)[C@H](O)C1 | cell-free assay | competition with immobilised ligand | 0.1 µM | 92% |
| O=C(c1ccc(Nc2ncc(Cl)c(-c3ccc(Cl)s3)n2)cc1)N1CCC(N2CCCC2)CC1 | binding | competition with immobilised ligand | 1 µM | 18% |
| O=C1CCc2cc(Nc3cc(OC4CCOCC4)c([N+](=O)[O-])cc3Cl)ccc2N1 | cell-free assay | competition with immobilised ligand | 1 µM | 72% |
| CN(c1nccc(-c2cnn3ncccc23)n1)C1CC1 | binding | – | 1 µM | 100% |
| Cc1ccc(NC(=O)c2ccc(CN3CCN(C)CC3)cc2)cc1Nc1nccc(-c2cccnc2)n1 | cell-free assay | competition with immobilised ligand | 10 µM | 94% |
| C[C@@H]1CN(c2ccc3ncc(-c4ccc5[nH]nc(C6CC6)c5c4)n3n2)C[C@H](C)O1 | binding | competition with immobilised ligand | 0.5 µM | 100% |
| O=C(NCCCN1CCOCC1)c1ccc(Nc2nccc(-c3cc4ccccc4s3)n2)cc1 | binding | competition with immobilised ligand | 1 µM | 75% |
| Cc1nc(Nc2ncc(C(=O)Nc3c(C)cccc3Cl)s2)cc(N2CCN(CCO)CC2)n1 | cell-free assay | competition with immobilised ligand | 0.1 µM | 89% |

| SMILES | effect on | technique | tested at | remaining binding |
| --- | --- | --- | --- | --- |
| O=C(Nc1c[nH]nc1C(=O)NC1CCNCC1)c1cc(F)cc(F)c1 | binding | competition with immobilised ligand | 1 µM | 80% |
| Cc1cnc(Nc2ccc(C(=O)N3CCC(N4CCCC4)CC3)cc2)nc1-c1cc2ccccc2s1 | binding | competition with immobilised ligand | 1 µM | 25% |
| N#Cc1ccccc1CSc1nnc2c(n1)[nH]c1ccccc12 | binding | competition with immobilised ligand | 10 µM | 95% |
| CCCOc1ccc([C@@H]2[C@@H](C(=O)O)[C@H](c3ccc4c(c3)OCO4)CN2CC(=O)Nc2c(CC)cccc2CC)cc1 | cell-free assay | competition with immobilised ligand | 1 µM | 93% |
| C[C@@H]1CCN(c2nccc(-c3cnn4ncccc34)n2)C1 | binding | competition with immobilised ligand | 1 µM | 75% |
| CS(=O)(=O)CCNCc1ccc(-c2ccc3ncnc(Nc4ccc(OCc5cccc(F)c5)c(Cl)c4)c3c2)o1 | cell-free assay | competition with immobilised ligand | 0.1 µM | 95% |
| N#CC1(c2ccccn2)CCN(Cc2cc(C(=O)N3CCCC3)c(=O)n3ccccc23)CC1 | cell-free assay | competition with immobilised ligand | 1 µM | 100% |
| CCN1CCN(Cc2ccc(C(=O)Nc3ccc(C)c(Oc4ccc5c(c4)CC(=O)N5)c3)cc2C(F)(F)F)CC1 | binding | competition with immobilised ligand | 1 µM | 100% |
| CC(=O)N1CCC(c2ccc(C(=O)NC(=N)N)cc2C(F)(F)F)CC1 | cell-free assay | competition with immobilised ligand | 1 µM | 97% |
| CCN(CC)Cc1cc(Nc2ccnc3cc(Cl)ccc23)ccc1O | cell-free assay | competition with immobilised ligand | 0.1 µM | 95% |
| CN(C)c1ncnc(-c2ccc3nc(Nc4cc(CN5CCN(C(=O)CC(F)(F)F)CC5)ccn4)[nH]c3c2)c1Cl | cell-free assay | competition with immobilised ligand | 1 µM | 78% |
| COc1cc2ncnc(Nc3ccc(F)c(Cl)c3)c2cc1OCCCN1CCOCC1 | cell-free assay | competition with immobilised ligand | 0.1 µM | 100% |
| C[C@H](c1cccc(C#N)c1)n1cc(Cl)cc(C(N)=O)c1=N | cell-free assay | competition with immobilised ligand | 1 µM | 75% |
| C[C@@H](c1ccc(-n2cnc3c(N)ncnc32)cc1)N1CCc2nn(C)c(Cc3ccccc3)c2C1=O | binding | competition with immobilised ligand | 0.1 µM | 89% |
| Cc1c(-c2ccccc2)oc2c(C(=O)OCCN3CCCCC3)cccc2c1=O | cell-free assay | competition with immobilised ligand | 0.1 µM | 94% |
| Cc1nc(Cc2cccc(C(F)(F)F)c2)sc1-c1ccc(C(N)=O)nc1 | cell-free assay | competition with immobilised ligand | 1 µM | 100% |
